Measured values from ChEMBL document CHEMBL4673246, “Directing Drugs to Bugs: Antibiotic-Carbohydrate Conjugates Targeting Biofilm-Associated Lectins of Pseudomonas aeruginosa” (J Med Chem, 2020).
In brackets after ≈: the same amount, converted by molar mass.

Columns and labels:
[1] = test system: Pseudomonas aeruginosa; test: Antibacterial activity against Pseudomonas aeruginosa PAO1 assessed as growth inhibition after 18 to 20 hrs in presence of PMBN by broth microdilution assay; assay type: functional; conditions: time 18-20 hrs
Outline: (§1)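 Broth microdilution per EUCAST guidelines in Müller-Hinton broth II (Ca2+/Mg2+ supplemented, pH 7.3). Colonies from overnight LB-agar plates were suspended to OD600 0.08–0.13, diluted 1:100, final inoculum 5 × 10^5 CFU/mL. PMBN at 2 μg/mL was added to the inoculum where indicated. Incubation 37 °C, 18–20 h. MIC was the lowest concentration with no visible growth. At least three independent experiments.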

[2] = test system: Pseudomonas aeruginosa; test: Antibacterial activity against Pseudomonas aeruginosa PAO1 assessed as growth inhibition after 18 to 20 hrs by broth microdilution assay; assay type: functional; conditions: time 18-20 hrs
Outline: (§2)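 Overnight LB-agar colonies suspended to OD600 0.08–0.13, diluted 1:100; final inoculum 5 × 10^5 CFU/mL. 37 °C, 18–20 h, humid. MIC = lowest concentration without visible growth; range from at least three independent experiments.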

[3] = test system: Pseudomonas aeruginosa; test: Antibacterial activity against Pseudomonas aeruginosa PA14 harboring LecB deletion mutant assessed as growth inhibition after 18 to 20 hrs by broth microdilution assay; assay type: functional; conditions: time 18-20 hrs; outline: as §2
[4] = test system: Pseudomonas aeruginosa; test: Antibacterial activity against Pseudomonas aeruginosa PA14 harboring LecA deletion mutant assessed as growth inhibition after 18 to 20 hrs by broth microdilution assay; assay type: functional; conditions: time 18-20 hrs; outline: as §2
[5] = test system: Pseudomonas aeruginosa; test: Antibacterial activity against Pseudomonas aeruginosa PA14 assessed as growth inhibition after 18 to 20 hrs in presence of PMBN by broth microdilution assay; assay type: functional; conditions: time 18-20 hrs
Outline: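 Cation-supplemented Mueller-Hinton broth II; final inoculum 5 × 10^5 CFU/mL. Incubated at 37 °C for 18–20 h. MIC read visually as the lowest concentration without growth; at least three independent experiments.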

[6] = test system: Pseudomonas aeruginosa; test: Antibacterial activity against Pseudomonas aeruginosa PA14 assessed as growth inhibition after 18 to 20 hrs by broth microdilution assay; assay type: functional; conditions: time 18-20 hrs; outline: as §2
[7] = test system: Staphylococcus carnosus; test: Antibacterial activity against Staphylococcus carnosus DSM 20501 assessed as growth inhibition after 18 to 20 hrs by broth microdilution assay; assay type: functional; conditions: time 18-20 hrs; outline: as §2
[8] = test system: Escherichia coli; test: Antibacterial activity against Escherichia coli K-12 MG1655 assessed as growth inhibition after 18 to 20 hrs by broth microdilution assay; assay type: functional; conditions: time 18-20 hrs; outline: as §2
[9] = Inhibition of Pseudomonas aeruginosa ATCC 33347 LecA expressed in Escherichia coli BL21(DE3) cells incubated for 30 to 60 mins by (N-(fluorescein-5-yl)-N'-(beta-D-(m-aminophenyl)-galactopyranosyl)thiocarbamide) reporter based fluorescence polarization assay
Outline: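 LecA at 40 μM with 20 nM fluorescein-galactoside reporter in TBS/Ca. Test compound serial dilutions in 30% DMSO co-solvent, triplicate. Incubation 30–60 min at room temperature, then fluorescence polarization read (ex 485, em 535 nm), blank-corrected for LecA alone. Four-parameter fit with plateaus fixed by the p-nitrophenyl β-D-galactoside control. At least three independent plates.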

[10] = test system: Pseudomonas aeruginosa; test: Potency index ratio of Me-alpha-D-Gal IC50 to test compound IC50 for Inhibition of Pseudomonas aeruginosa ATCC 33347 LecA expressed in Escherichia coli BL21(DE3) cells
[11] = test system: Pseudomonas aeruginosa; test: Potency index ratio of pNP-beta-D-Gal IC50 to test compound IC50 for Inhibition of Pseudomonas aeruginosa ATCC 33347 LecA expressed in Escherichia coli BL21(DE3) cells
[12] = Cytotoxicity against human A549 cells assessed as growth inhibition at 100 uM after 48 hrs by MTT assay relative to control; assay type: cell-based; conditions: read-out: GI
Outline: (§3)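 MTT assay: HEK293 or A549 cells seeded at 2 × 10^5 per well. Compounds (final DMSO 1%) were added 24 h after seeding. Living cell mass was read after 48 h.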

[13] = Cytotoxicity against HEK293 cells assessed as growth inhibition at 100 uM after 48 hrs by MTT assay relative to control; assay type: cell-based; conditions: human, read-out: GI; outline: as §3
[14] = test system: Escherichia coli; test: Antibacterial activity against Escherichia coli DSM 1116 assessed as growth inhibition after 18 to 20 hrs by broth microdilution assay; assay type: functional; conditions: time 18-20 hrs
Outline: as §1, with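 “7.3). Test range 128 to 0.125 μg/mL, from DMSO stocks.” for “7.3).”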

[15] = Clearance in human liver microsomes; assay type: ADME, Microsome
[16] = Protein binding in human plasma at 1 uM measured up to 6 hrs by LC-MS/MS analysis; assay type: ADME, cell-free
Outline: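 Rapid equilibrium dialysis: human plasma diluted with PBS pH 7.4 on one side, PBS on the other, compound at 1 μM final. Shaken at 37 °C for 6 h. Sampled at 0, 5 and 6 h and quantified by LC-MS/MS. Binding calculated from the concentration difference between chambers. Warfarin as control.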

[17] = Half life in human plasma at 40 uM measured up to 150 mins by LC-MS/MS analysis; assay type: ADME, cell-free
[18] = Clearance in mouse liver microsomes; assay type: ADME, Microsome
[19] = Inhibition of Pseudomonas aeruginosa PA14 LecB expressed in Escherichia coli BL21(DE3) cells incubated for 4 to 8 hrs by (N-(fluorescein-5-yl)-N'-(alpha-L-fucopyranosyl ethylene)thiocarbamide) reporter based fluorescence polarization assay
[20] = Inhibition of Pseudomonas aeruginosa PAO1 LecB expressed in Escherichia coli BL21(DE3) cells incubated for 4 to 8 hrs by (N-(fluorescein-5-yl)-N'-(alpha-L-fucopyranosyl ethylene)thiocarbamide) reporter based fluorescence polarization assay
[21] = target: DNA gyrase (Escherichia coli, UniProt P0AES4+P0AES6); test: Inhibition of Escherichia coli DNA gyrase using relaxed PBR322 plasmid DNA as substrate incubated for 30 mins by ethidium bromide staining based agarose gel electrophoresis method; assay type: protein-complex assay
Outline: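 E. coli gyrase supercoiling kit. Relaxed pBR322 plus 1 U gyrase per reaction, compound serially diluted in 5% DMSO; 30 min at 37 °C. Stopped with STE buffer and CHCl3/isoamyl alcohol; 1% agarose gel, ethidium bromide stain. Supercoiled band intensity fitted with a four-parameter model, bottom fixed at 0, for IC50; at least three experiments.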

Structure (SMILES)	MIC [1] [µg/mL]	MIC [2] [µg/mL]	MIC [3] [µg/mL]	MIC [4] [µg/mL]	MIC [5] [µg/mL]	MIC [6] [µg/mL]	MIC [7] [µg/mL]	MIC [8] [µg/mL]	IC50 [9] [µM]	MIC [14] [µg/mL]	also measured
O=C(CCn1cc(CN2CCN(c3cc4c(cc3F)c(=O)c(C(=O)O)cn4C3CC3)CC2)nn1)Nc1ccc(S[C@@H]2O[C@H](CO)[C@H](O)[C@H](O)[C@H]2O)cc1	4	16 (≈ 21.2 µM)	8 (≈ 10.6 µM)	8 (≈ 10.6 µM)	8	8 (≈ 10.6 µM)	32 (≈ 42.5 µM)	2 (≈ 2.65 µM)	32.2		
[N-]=[N+]=NCC(=O)Nc1ccc(S[C@@H]2O[C@H](CO)[C@H](O)[C@H](O)[C@H]2O)cc1									31.7		Ratio IC50 [10]: < 3; Ratio IC50 [11]: < 2
O=C(Cn1cc(CCN2CCN(c3cc4c(cc3F)c(=O)c(C(=O)O)cn4C3CC3)CC2)nn1)Nc1ccc(S[C@@H]2O[C@H](CO)[C@H](O)[C@H](O)[C@H]2O)cc1	32	> 64	≥ 64	≥ 64	16	≥ 64	64 (≈ 84.9 µM)	8 (≈ 10.6 µM)	21.6		
CO[C@H]1O[C@H](CO)[C@H](O)[C@H](O)[C@H]1O									71.7		
[N-]=[N+]=NCCC(=O)Nc1ccc(S[C@@H]2O[C@H](CO)[C@H](O)[C@H](O)[C@H]2O)cc1									30.9		Ratio IC50 [10]: < 3; Ratio IC50 [11]: < 2
[N-]=[N+]=NCCCCC(=O)Nc1ccc(S[C@@H]2O[C@H](CO)[C@H](O)[C@H](O)[C@H]2O)cc1									29.9		Ratio IC50 [10]: < 3; Ratio IC50 [11]: < 2
[N-]=[N+]=NCCCC(=O)Nc1ccc(S[C@@H]2O[C@H](CO)[C@H](O)[C@H](O)[C@H]2O)cc1									31.1		Ratio IC50 [10]: < 3; Ratio IC50 [11]: < 2
O=C(O)c1cn(C2CC2)c2cc(N3CCNCC3)c(F)cc2c1=O [CIPROFLOXACIN]			0.05 (≈ 0.151 µM)	0.05 (≈ 0.151 µM)			< 0.125	< 0.125		< 0.125	inhibition at 48 h, 100 µM [12]: 18%; inhibition at 48 h, 100 µM [13]: 48%
O=[N+]([O-])c1ccc(O[C@@H]2O[C@H](CO)[C@H](O)[C@H](O)[C@H]2O)cc1									52.7		
O=C(CCCn1cc(CN2CCN(c3cc4c(cc3F)c(=O)c(C(=O)O)cn4C3CC3)CC2)nn1)Nc1ccc(S[C@@H]2O[C@H](CO)[C@H](O)[C@H](O)[C@H]2O)cc1	4	16 (≈ 20.8 µM)	8 (≈ 10.4 µM)	8 (≈ 10.4 µM)	4	8 (≈ 10.4 µM)		1 (≈ 1.3 µM)	27.3	2 (≈ 2.6 µM)	
O=C(CCCCn1cc(CCN2CCN(c3cc4c(cc3F)c(=O)c(C(=O)O)cn4C3CC3)CC2)nn1)Nc1ccc(S[C@@H]2O[C@H](CO)[C@H](O)[C@H](O)[C@H]2O)cc1	32	> 64	> 64	> 64	32	> 64	≥ 64	16 (≈ 20.1 µM)	26.2	4 (≈ 5.03 µM)	
O=C(CCn1cc(CCN2CCN(c3cc4c(cc3F)c(=O)c(C(=O)O)cn4C3CC3)CC2)nn1)Nc1ccc(S[C@@H]2O[C@H](CO)[C@H](O)[C@H](O)[C@H]2O)cc1	32	> 64	> 64	> 64	32	> 64	> 64	16 (≈ 20.8 µM)	28		
O=C(Cn1cc(CN2CCN(c3cc4c(cc3F)c(=O)c(C(=O)O)cn4C3CC3)CC2)nn1)Nc1ccc(S[C@@H]2O[C@H](CO)[C@H](O)[C@H](O)[C@H]2O)cc1	4	16 (≈ 21.6 µM)			4		32 (≈ 43.3 µM)	2 (≈ 2.7 µM)	30.4		inhibition at 48 h, 100 µM [12]: 5%; inhibition at 48 h, 100 µM [13]: 8%; microsomal CLint [15]: 10 µL/min/mg; PPB [16]: 69%; half-life at […], 40 µM [17]: > 2.5 h; microsomal CLint [18]: 10 µL/min/mg
C[C@@H]1O[C@H](CNS(=O)(=O)c2ccc(CCN=[N+]=[N-])s2)[C@@H](O)[C@H](O)[C@@H]1O											IC50 [19]: 1.87 µM; IC50 [20]: 3.91 µM
C[C@@H]1O[C@H](CNS(=O)(=O)c2ccc(CCn3cc(CN4CCN(c5cc6c(cc5F)c(=O)c(C(=O)O)cn6C5CC5)CC4)nn3)s2)[C@@H](O)[C@H](O)[C@@H]1O	32	≥ 64	64 (≈ 84 µM)	≥ 64	64	64 (≈ 84 µM)	≥ 64	8 (≈ 10.5 µM)		16 (≈ 21 µM)	inhibition at 48 h, 100 µM [12]: -9%; inhibition at 48 h, 100 µM [13]: 11%; microsomal CLint [15]: 15 µL/min/mg; PPB [16]: 75%; half-life at […], 40 µM [17]: > 2.5 h; microsomal CLint [18]: 10 µL/min/mg; IC50 [19]: 2.24 µM; IC50 [20]: 2.37 µM
C[C@@H]1O[C@H](CNS(=O)(=O)c2ccc(CCn3cc(CCN4CCN(c5cc6c(cc5F)c(=O)c(C(=O)O)cn6C5CC5)CC4)nn3)s2)[C@@H](O)[C@H](O)[C@@H]1O	≥ 64				64		≥ 64	16 (≈ 20.6 µM)		32 (≈ 41.2 µM)	IC50 [19]: 1 µM; IC50 [20]: 2.53 µM
O=C(CCCCn1cc(CN2CCN(c3cc4c(cc3F)c(=O)c(C(=O)O)cn4C3CC3)CC2)nn1)Nc1ccc(S[C@@H]2O[C@H](CO)[C@H](O)[C@H](O)[C@H]2O)cc1	8	32 (≈ 40.9 µM)			2			2 (≈ 2.56 µM)	28.3	4 (≈ 5.12 µM)	
O=C(CCCn1cc(CCN2CCN(c3cc4c(cc3F)c(=O)c(C(=O)O)cn4C3CC3)CC2)nn1)Nc1ccc(S[C@@H]2O[C@H](CO)[C@H](O)[C@H](O)[C@H]2O)cc1	32	> 64	> 64	> 64	32	> 64	64 (≈ 81.9 µM)	16 (≈ 20.5 µM)	29.3	4 (≈ 5.12 µM)	
C#CCN1CCN(c2cc3c(cc2F)c(=O)c(C(=O)O)cn3C2CC2)CC1	1	4 (≈ 10.8 µM)			0.025	2 (≈ 5.41 µM)					IC50 [21]: 0.7 µM
